Source: publication PMC3328361 (The Journal of Experimental Medicine, 2012)

Assays:
[1] = test system: SNCA; experiment: SNCA gene expression by qPCR, MPTP-lesioned WT mice; type: in vivo
[2] = Mouse pharmacokinetic and brain uptake study; type: in vivo, C57BL/6 mice
How it was run: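 Male C57BL/6 mice, 11 wk old, got a single 30 mg/kg oral gavage dose (7.5 mg/ml suspension in standard suspension vehicle). Plasma and brain were sampled at time points up to 24 h, n = 3 per point, under pentobarbitone anaesthesia. Samples were acetonitrile-precipitated and quantified against matrix-matched standards. Quantitation limits: 5 ng/ml plasma, 10 ng/g brain. Brain/plasma ratio taken from AUC0-6h.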

[3] = test system: synaptophysin; experiment: Synaptophysin levels in striatum of hA53T tg mice; type: in vivo; settings: 30 mg/kg
How it was run: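 hA53T tg mice, 7 mo old, were given 30 mg/kg or vehicle by oral gavage for 20 d. Striatal homogenate (~20 µg) was reduced with β-mercaptoethanol, heated to 90°C for 5 min, run on 10% SDS-PAGE and blotted to nitrocellulose. Synaptophysin densitometry was normalised to GAPDH or β-actin and expressed as percentage of vehicle.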

[4] = test system: MPTP-lesioned C57BL/6 mice; experiment: Stereological SNpc neuron counts, MPTP-lesioned wild-type mice; type: in vivo; settings: for increase in number of SNpc neurons vs vehicle-treated MPTP-lesioned mice: started 1 d after lesion, 20 d
[5] = test system: TH; experiment: TH levels in SNpc of MPTP-lesioned mice; type: in vivo
How it was run: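 MPTP lesion: four i.p. doses of 10 mg/kg at 2-h intervals; 15 or 30 mg/kg oral gavage from the next day. For TH immunostaining, 30 µm coronal SNpc sections were post-fixed in 4% PFA and boiled in citrate buffer (pH 6.0). They were blocked with normal goat serum and incubated overnight at room temperature with rabbit anti-TH 1:3000, then HRP secondary for 2 h and DAB. Western blots were normalised to GAPDH or β-actin.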

[6] = test system: VMAT2; experiment: VMAT2 levels in MPTP-lesioned mice; type: in vivo; settings: for increase in VMAT2 levels: 3–4-mo-old MPTP-lesioned mice
How it was run: (§1)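 MPTP lesion: four i.p. doses of 10 mg/kg at 2-h intervals. Test compound (15 or 30 mg/kg) or vehicle was given by oral gavage from the next day for 21 d. Brain homogenate (~20 µg) was reduced, heated to 90°C for 5 min, run on 10% SDS-PAGE and blotted to nitrocellulose. Densitometry was normalised to GAPDH or β-actin and expressed as percentage of vehicle.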

[7] = test system: 6-OHDA-lesioned C57BL/6 mice; experiment: Stereological SNpc neuron counts, 6-OHDA-lesioned mice; type: in vivo; settings: 30 mg/kg, started 3 d after 6-OHDA lesion, 20 d
How it was run: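 6-OHDA lesion in the right substantia nigra of 2-mo-old C57BL/6 mice; dosing started 3 d post-lesion. Mice were perfused with cold PBS. The right hemisphere was fixed overnight in 4% paraformaldehyde in 0.1 M phosphate buffer at 4°C. Nissl-stained SNpc neurons were counted stereologically with an unbiased 45 µm × 35 µm counting frame.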

[8] = test system: α-synuclein; experiment: α-Synuclein levels in SNpc, MPTP-lesioned hA53T α-synuclein tg mice; type: in vivo
How it was run: as §1

[9] = test system: hA53T α-synuclein tg mice; experiment: Pole test, hA53T α-synuclein tg mice; type: in vivo; settings: 30 mg/kg
[10] = test system: MPTP-lesioned C57BL/6 mice; experiment: Pole test, MPTP-lesioned wild-type mice; type: in vivo
How it was run: (§2)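 Oral gavage of 15 or 30 mg/kg test compound or suspension vehicle began 1 d post-lesion. Saline sham-lesioned controls received vehicle. Pole test (Tturn, Ttotal) was run after 19 d of treatment.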

[11] = test system: hA53T tg mice lesioned with MPTP; experiment: Stereological SNpc neuron counts, MPTP-lesioned hA53T tg mice; type: in vivo; settings: 30 mg/kg
How it was run: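 MPTP was given i.p. as four 10 mg/kg doses at 2-h intervals. Groups: 4-mo-old female C57BL/6 mice and 7-mo-old hA53T α-synuclein tg mice, equal sexes. From 1 d post-lesion, mice got 15 or 30 mg/kg test compound or suspension vehicle by oral gavage for […]; saline sham-lesioned controls got vehicle. Perfused brains, right hemisphere fixed in 4% paraformaldehyde; Nissl-stained SNpc counted stereologically (45 × 35 µm frame).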

[12] = test system: VMAT2; experiment: VMAT2 microPET imaging with 18F-AV133, MPTP-lesioned 18-mo-old mice; type: in vivo; settings: 18 mo MPTP-lesioned mice, 30 mg/kg
How it was run: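 Female B6C3H x HeJ mice, 18 mo old, had baseline VMAT2 microPET: 500 µCi 18F-AV-133 by tail vein, imaged for 30 min. They were then lesioned with 4 × 10 mg/kg MPTP. Treatment at 30 mg/kg or vehicle began the following day and ran 21 d, after which microPET imaging was repeated.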

[13] = test system: differentiated SH-SY5Y cells; experiment: 3-NT levels in cell media by ELISA after SIN-1; type: cell-based, human; settings: 40 µM pretreatment before SIN-1
How it was run: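 Human SH-SY5Y cells were differentiated with 10 µM retinoic acid in 1.5% FCS medium for 3 d, then given fresh medium for another 3 d. Cells were preincubated with test compound (10, 20, 40 µM) for 5 min, then exposed to 3 mM SIN-1 for 90 min. Media were coated in pH 9.6 carbonate buffer for ELISA at 22°C: rabbit […] 1:2000, HRP secondary, TMB, A450.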

[14] = test system: hA53T tg mice lesioned with MPTP; experiment: Pole test, MPTP-lesioned hA53T tg mice; type: in vivo
How it was run: as §2

[15] = Rat pharmacokinetic study; type: in vivo, Sprague Dawley rats
How it was run: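 Fasted male Sprague Dawley rats (6–8 wk, ~280 g) received 20 mg/kg by oral gavage as a 6 mg/ml suspension (n = 3). Another group (n = 3) got 5 mg/kg by i.v. jugular-cannula infusion at 0.05 ml/min, as a 3 mg/ml solution in 20% DMSO/80% propylene glycol. Serial blood was taken to 24 h; plasma was acetonitrile-precipitated and analysed by LC-MS.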

[16] = test system: low copy mice overexpressing human G93A SOD1; settings: ref Soon et al., 2011, cited from earlier work
[17] = test system: α-synuclein; experiment: α-Synuclein levels in SNpc, MPTP-lesioned wild-type mice; type: in vivo
How it was run: as §1

[18] = Time-dependent degradation of ONOO^− monitored by UV-visible spectroscopy; type: biochemical; settings: Cu^II(atsm) at 10 µM; ONOO^− in high pH solution (alone 53 ± 3 min)
[19] = test system: MPTP-lesioned mice; experiment: Dopamine measurement of mouse striatum; type: in vivo; settings: 30 mg/kg
How it was run: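 MPTP lesion: four i.p. doses of 10 mg/kg at 2-h intervals. Starting the next day, mice received 30 mg/kg test compound or suspension vehicle by oral gavage. Right striatum was homogenised by pulse sonication in 0.4 M perchloric acid with 0.15% sodium metabisulfite and 0.05% EDTA disodium salt for dopamine measurement.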

[20] = Overt toxicity observation in animal studies; type: in vivo; settings: studies of this paper and a longer term 12-mo trial in wild-type animals
[21] = test system: differentiated SH-SY5Y cells; experiment: MTS cell viability, SIN-1–induced toxicity; type: cell-based, human; settings: added to cell culture 5 min after SIN-1; unpublished data
[22] = target: T1, α-synuclein (Homo sapiens, UniProt P37840); experiment: 2D [1H,15N] HSQC NMR titration of 15N-labeled α-synuclein; type: binding; settings: increasing concentrations titrated in
[23] = test system: hA53T α-synuclein tg mice; experiment: Novel object recognition; type: in vivo; settings: 30 mg/kg for 20 d
How it was run: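 hA53T α-synuclein tg mice, 7 mo old, equal sexes, received 30 mg/kg test compound or vehicle by oral gavage for 20 d. Novel object test with Lego blocks: 10-min training with two objects, 1-h delay, then one familiar object replaced by a novel 1.5 × 1.5 × 2.0 cm object. Index = time with novel object / time with familiar object.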

[24] = test system: hA53T α-synuclein tg mice; experiment: Stereological nigral cell counts, hA53T α-synuclein tg mice; type: in vivo; settings: 30 mg/kg, 20 d
How it was run: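 hA53T α-synuclein tg mice and C57BL/6 x C3H background controls, 7 mo old, equal sexes, received 30 mg/kg test compound or suspension vehicle by oral gavage for 20 d. The right hemisphere of PBS-perfused brains was fixed overnight in 4% paraformaldehyde at 4°C. Nissl-stained nigral neurons were counted stereologically using a 45 µm × 35 µm unbiased counting frame.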

[25] = test system: 6-OHDA-lesioned C57BL/6 mice; experiment: Amphetamine-induced rotation, 6-OHDA model; type: in vivo; settings: 30 mg/kg, 6-OHDA-lesioned mice
How it was run: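 Partial 6-OHDA lesion: 2 µl injected into the right substantia nigra of 2-mo-old C57BL/6 mice, 3.0 mm AP, 1.1 mm lateral, 4.7 mm DV from bregma. Amphetamine-induced rotation was tested 3 d post-lesion, before dosing, to confirm lesion size. Mice were randomised to test compound or vehicle for 18 d, then rotation was retested.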

[26] = target: T1, α-synuclein; experiment: α-Synuclein amyloid fibril formation; type: biochemical; settings: unpublished data
[27] = test system: hA53T α-synuclein tg mice; experiment: Y-maze test, hA53T tg mice; type: in vivo; settings: 30 mg/kg, vehicle-treated 30%
[28] = test system: α-synuclein; experiment: α-Synuclein levels, hA53T α-synuclein tg mice not MPTP-lesioned; type: in vivo; settings: unpublished data
[29] = single oral 30 mg/kg, C57BL/6 mice
[30] = single oral 20 mg/kg, male Sprague Dawley rats

## CN=C([S-])N/N=C(C)/C(C)=N/NC([S-])=NC.[Cu+2] [Cu^II(atsm), copper(II)diacetylbis(N(4)-methylthiosemicarbazonato)]
[1]
  SNCA gene regulation (qPCR): recovered to levels of unlesioned WT mice
[2]; based on Cmax levels, oral 30 mg/kg mice
  maximum concentration of the compound in the brain: ~0.6 µM
[2]; [29]
  brain Cmax: 198 ± 61 ng/mL
  brain Tmax: 2 h
  brain/plasma ratio (AUC0-6h): 0.32
  plasma Cmax: 591 ± 203 ng/mL
  plasma Tmax: 1 h
[2]; single oral 30 mg/kg, C57BL/6 mice, plasma
  apparent elimination half-life: ~3.3 h
[3]
  increase in synaptophysin levels vs vehicle-treated tg mice: 31%
[4]; 15 mg/kg oral gavage
  increase in number of SNpc neurons vs vehicle-treated MPTP-lesioned mice: 43%
[4]; 30 mg/kg oral gavage
  increase in number of SNpc neurons vs vehicle-treated MPTP-lesioned mice: 61%
[4]; nonlesioned wild-type mice
  effect on cell numbers of nonlesioned wild-type mice: no effect
[5]
  TH mRNA transcript levels (qPCR, SNpc): rescued
[5]; 15 mg/kg
  increase in TH levels (Western blot): 42%
[5]; 30 mg/kg
  increase in TH levels (Western blot): 45%
[5]; either 15 or 30 mg/kg
  immunostaining of TH in SNpc: increased immunostaining
[6]; 15 mg/kg
  increase in VMAT2 levels: 13%
[6]; 30 mg/kg
  increase in VMAT2 levels: 12%
[6]; MPTP-lesioned animals
  VMAT2 transcripts (qPCR, SNpc): levels were restored to those similar to the wild-type animals
[6]; older (18 mo) MPTP-lesioned mice
  increase in VMAT2 protein levels in striatum (Western blot): 60%
[7]
  increase in number of SNpc dopaminergic neurons: 26%
[8]; MPTP-lesioned hA53T tg mice
  reduction in α-synuclein monomer levels: 12%
[8]; MPTP-lesioned hA53T α-synuclein tg mice
  α-synuclein dimers, % of control-treated: 83%
[9]
  improvement in Ttotal times: not statistically significant
[9]; vehicle 3.9 ± 0.5 s
  Tturn (pole test): 1.1 ± 0.3 s
[10]; 15 mg/kg
  decrease of Tturn and Ttotal times: did not reach statistical significance
[10]; 30 mg/kg
  faster Ttotal (pole test) vs MPTP-lesioned vehicle: 2.2 s
  faster Tturn (pole test) vs MPTP-lesioned vehicle: 1.5 s
[10]; nonlesioned wild-type mice
  effect on motor performance of nonlesioned wild-type mice: no effect
[11]
  increase of SNpc neurons: 15%
[12]
  increase in 18F-AV133 ligand binding vs vehicle control lesioned mice: 142%
[13]
  reduction in nitrotyrosine (3-NT) levels: 51%
[14]
  improvement in Ttotal: 37%
  improvement in Tturn: 49%
[14]; vehicle 2.4 ± 0.4 s
  Tturn (pole test): 1.2 ± 0.1 s
[14]; vehicle 6.1 ± 0.8 s
  Ttotal (pole test): 3.9 ± 0.2 s
[15]; oral 20 mg/kg vs intravenous 5 mg/kg, rats
  apparent oral bioavailability: 53 ± 5%
[15]; [30]
  Tmax: 10 h
  elimination half-life: 3.1 ± 0.4 h
[15]; single oral 20 mg/kg, male Sprague Dawley rats, plasma
  Cmax: 488.1 ± 67.0 ng/mL
[16]; pre- and postsymptomatic treatment regimes
  motor phenotype in ALS tg mouse model: successful in rescuing the motor phenotype
[16]
  survival in ALS tg mouse model: increased survival rates
[17]
  α-synuclein dimers, % of control-treated: 76%
  α-synuclein monomer levels: no changes
[18]
  ONOO^− half-life: ~0.193 ± 0.0083 h
[19]
  increase in dopamine levels vs untreated MPTP-lesioned animals: 122%
[20]
  overt toxicity: No overt toxicity
[21]
  protective effect in posttreatment paradigm: no protective effect was observed
[22]
  direct interaction between α-synuclein and compound (HSQC spectra): no direct interaction
[23]
  increase in interactions with the novel object vs vehicle-treated mice: 73%
[24]
  increase in total nigral cells: 14%
[25]
  reduction in amphetamine-induced rotational behavior vs controls: 45%
[26]
  inhibition of formation of α-synuclein fibrils: did not inhibit the formation of α-synuclein fibrils
[27]
  mean novel arm entries (Y-maze): 42%
[28]
  α-synuclein levels vs vehicle treatment: did not lead to any significant differences
